Measured values taken from ChEMBL document CHEMBL3792386, “Design, Synthesis, and Biological Evaluation of Novel Selenium (Se-NSAID) Molecules as Anticancer Agents” (J Med Chem, 2016).
The source made the active and inactive calls. The rule behind the calls is not given here.

Experiments:
[1] = Antiproliferative activity against human DU145 cells assessed as reduction in cell viability after 48 hrs by MTT assay; format: functional, cell-based; conditions: DU-145, 48 h
Procedure, shortened: (§1)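 3000 cells/well incubated in triplicate with serial concentrations of compound for 24, 48 or 72 h at 37 °C. MTT (5.0 mg/mL solution) added 3 h before the end. Formazan dissolved in DMSO, absorbance read at 570 and 630 nm. Viability normalised to vehicle control. IC50 from non-linear regression (variable slope), mean ± SD of triplicates.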

HCT-116 [2] = assay: Induction of apoptosis in human HCT116 cells assessed as late apoptotic cells at 2.5 uM after 24 hrs by annexin V/7-ADD staining-based flow cytometry (reference value: 1.65%); format: functional
HCT-116 [3] = assay: Induction of apoptosis in human HCT116 cells assessed as early apoptotic cells at 2.5 uM after 24 hrs by annexin V/7-ADD staining-based flow cytometry (reference value: 5.20%); format: functional
MEF = assay: Cytotoxicity against mouse MEF at 1 to 10 uM after 48 hrs by MTT assay; format: cell-based
Procedure, shortened: (§2)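 Cells (HCT116, nHDF in serum-free fibroblast medium with growth kit, or MEFs) exposed to increasing compound concentrations for 48 h at 37 °C. Viability read by MTT: 3000 cells/well, triplicate, MTT 3 h before end, formazan in DMSO, absorbance 570/630 nm. Mean ± SD.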

HCT-116 [4] = assay: Induction of apoptosis in human HCT116 cells assessed as live cells at 5 uM after 24 hrs by annexin V/7-ADD staining-based flow cytometry (reference value: 90.05%); format: functional
HepG2 = assay: Antiproliferative activity against human HepG2 cells assessed as reduction in cell viability after 48 hrs by MTT assay; format: functional, cell-based; conditions: HepG2, 48 h; procedure, shortened: as §1
RKO = assay: Antiproliferative activity against human RKO cells assessed as reduction in cell viability after 48 hrs by MTT assay; format: functional, cell-based; procedure, shortened: as §1
HCT-116 [5] = assay: Induction of apoptosis in human HCT116 cells assessed as dead cells at 10 uM after 24 hrs by annexin V/7-ADD staining-based flow cytometry (reference value: 3.10%); format: functional
[6] = Induction of cell death in human HCT116 cells at 15 uM after 24 hrs by ethidium bromide staining-based fluorescence microscopy; format: functional, HCT-116
Procedure, shortened: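 HCT116 cells treated 24 h with DMSO, 1 mM aspirin or 15 μM compound, then trypsinised. Cells were stained with calcein-AM (live, esterase activity) and ethidium homodimer-1 (dead, membrane loss). Cells were imaged by fluorescence microscopy with a 20X objective, and percent dead cells was counted. Values are mean ±SD.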

HCT-116 [7] = assay: Induction of apoptosis in human HCT116 cells assessed as early apoptotic cells at 10 uM after 24 hrs by 7-ADD and caspase 3/7 activity-based flow cytometry (reference value: 2.45%); format: functional
HCT-116 [8] = assay: Effect on cell cycle in human HCT116 cells assessed as inhibition of cyclin E1 expression at 1 to 10 uM after 24 hrs by Western blot method; format: functional, cell-based
Procedure, shortened: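 CRC cells treated at indicated doses for 24 h. Whole-cell lysates made in RIPA buffer with protease and phosphatase inhibitors and cleared at 15,000 rpm for 10 min. Resolved on 4-12% gels, transferred to PVDF, probed for cell-cycle proteins, detected by ECL. Membranes stripped for sequential probing.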

[9] = Antiproliferative activity against human SKOV3 cells assessed as reduction in cell viability after 72 hrs by MTT assay; format: functional, cell-based; conditions: SK-OV-3, 72 h; procedure, shortened: as §1
[10] = Antiproliferative activity against human DU145 cells assessed as reduction in cell viability after 72 hrs by MTT assay; format: functional, cell-based; conditions: DU-145, 72 h; procedure, shortened: as §1
NCI-H460 = assay: Antiproliferative activity against human NCI-H460 cells assessed as reduction in cell viability after 72 hrs by MTT assay; format: functional, cell-based; conditions: NCI-H460, 72 h; procedure, shortened: as §1
HCT-116 [11] = assay: Induction of ROS generation in human HCT116 cells at 10 uM after 6 hrs by flow cytometry (reference value: 6%); format: functional
HCT-116 [12] = assay: Induction of ROS generation in human HCT116 cells at 5 uM after 3 hrs by flow cytometry (reference value: 8.06%); format: functional
HCT-116 [13] = assay: Induction of apoptosis in human HCT116 cells assessed as dead cells at 10 uM after 24 hrs by 7-ADD and caspase 3/7 activity-based flow cytometry (reference value: 3.25%); format: functional
HCT-116 [14] = assay: Induction of cell cycle arrest in human HCT116 cells assessed as accumulation at G1 phase at 5 uM after 24 hrs by propidium iodide staining-based flow cytometry (reference value: 28%); format: functional
HCT-116 [15] = assay: Induction of ROS generation in human HCT116 cells at 10 uM after 24 hrs by flow cytometry (reference value: 12.42%); format: functional
UACC-903 [16] = assay: Antiproliferative activity against human UACC-903 cells assessed as reduction in cell viability after 72 hrs by MTT assay; format: functional, cell-based; conditions: UACC-903, 72 h; procedure, shortened: as §1
HCT-116 [17] = assay: Induction of apoptosis in human HCT116 cells assessed as live cells at 10 uM after 24 hrs by 7-ADD and caspase 3/7 activity-based flow cytometry (reference value: 92.60%); format: functional
UACC-903 [18] = assay: Antiproliferative activity against human UACC-903 cells assessed as reduction in cell viability after 24 hrs by MTT assay; format: functional, cell-based; conditions: UACC-903, 24 h; procedure, shortened: as §1
HCT-116 [19] = assay: Induction of apoptosis in human HCT116 cells assessed as early apoptotic cells at 10 uM after 24 hrs by annexin V/7-ADD staining-based flow cytometry (reference value: 5.20%); format: functional
HCT-116 [20] = assay: Induction of apoptosis in human HCT116 cells assessed as late apoptotic cells at 10 uM after 24 hrs by annexin V/7-ADD staining-based flow cytometry (reference value: 1.65%); format: functional
HCT-116 [21] = assay: Induction of apoptosis in human HCT116 cells assessed as live cells at 10 uM after 24 hrs by annexin V/7-ADD staining-based flow cytometry (reference value: 90.05%); format: functional
HT-29 = assay: Antiproliferative activity against human HT-29 cells assessed as reduction in cell viability after 72 hrs by MTT assay; format: functional, cell-based; conditions: HT-29, 72 h; procedure, shortened: as §1
[22] = Antiproliferative activity against human HCT116 cells assessed as reduction in cell viability after 48 hrs by MTT assay; format: functional, cell-based; conditions: HCT-116, 48 h; procedure, shortened: as §1
HCT-116 [23] = assay: Induction of apoptosis in human HCT116 cells assessed as late apoptotic cells at 2.5 uM after 24 hrs by 7-ADD and caspase 3/7 activity-based flow cytometry (reference value: 1.70%); format: functional
HCT-116 [24] = assay: Induction of apoptosis in human HCT116 cells assessed as live cells at 5 uM after 24 hrs by 7-ADD and caspase 3/7 activity-based flow cytometry (reference value: 92.60%); format: functional
[25] = Antiproliferative activity against human DU145 cells assessed as reduction in cell viability after 24 hrs by MTT assay; format: functional, cell-based; conditions: DU-145, 24 h; procedure, shortened: as §1
NHDF = assay: Cytotoxicity against human NHDF at 1 to 10 uM after 48 hrs by MTT assay; format: cell-based; procedure, shortened: as §2
HCT-116 [26] = assay: Induction of cell cycle arrest in human HCT116 cells assessed as accumulation at S phase at 5 uM after 24 hrs by propidium iodide staining-based flow cytometry (reference value: 48%); format: functional
HCT-116 [27] = assay: Cytotoxicity against human HCT116 cells assessed as reduction in cell viability after 48 hrs MTT assay; format: functional, cell-based; procedure, shortened: as §2

Question: With CC(=O)Oc1ccccc1C(=O)NCC[Se]C#N as the compound, how does the IC50 [1] read?
Answer: 3400 nM

Question: What about the Activity (HCT-116 [2]) of the same compound?
Answer: 8.3%

Question: What about the Activity (HCT-116 [3]) of the same compound?
Answer: 13.65%

Question: And the Activity (MEF)?
Answer: Non-toxic

Question: What about the Activity (HCT-116 [4]) of the same compound?
Answer: 31.2%

Question: What about the IC50 (HepG2) of the same compound?
Answer: 5000 nM

Question: And the IC50 (RKO)?
Answer: 2200 nM

Question: And the Activity (HCT-116 [5])?
Answer: 1.6%

Question: What about the Activity [6] of the same compound?
Answer: 51%

Question: And the Activity (HCT-116 [7])?
Answer: 37.65%

Question: What about the inhibition (HCT-116 [8]) of the same compound?
Answer: Active

Question: And the IC50 [9]?
Answer: 4400 nM

Question: And the IC50 [10]?
Answer: 2900 nM

Question: What about the IC50 (NCI-H460) of the same compound?
Answer: 1300 nM

Question: What about the Activity (HCT-116 [11]) of the same compound?
Answer: 16.54%

Question: And the Activity (HCT-116 [12])?
Answer: 9.16%

Question: What about the Activity (HCT-116 [13]) of the same compound?
Answer: 2.25%

Question: And the Activity (HCT-116 [14])?
Answer: 68%

Question: And the Activity (HCT-116 [15])?
Answer: 80.54%

Question: And the IC50 (UACC-903 [16])?
Answer: 2900 nM

Question: What about the Activity (HCT-116 [17]) of the same compound?
Answer: 13.25%

Question: And the IC50 (UACC-903 [18])?
Answer: 24300 nM

Question: And the Activity (HCT-116 [19])?
Answer: 32.4%

Question: And the Activity (HCT-116 [20])?
Answer: 51.55%

Question: And the Activity (HCT-116 [21])?
Answer: 14.45%

Question: And the IC50 (HT-29)?
Answer: 2100 nM

Question: What about the IC50 [22] of the same compound?
Answer: 2500 nM

Question: What about the Activity (HCT-116 [23]) of the same compound?
Answer: 9.05%

Question: And the Activity (HCT-116 [24])?
Answer: 20.55%

Question: What about the IC50 [25] of the same compound?
Answer: 8200 nM

Question: And the Activity (NHDF)?
Answer: Non-toxic

Question: What about the Activity (HCT-116 [26]) of the same compound?
Answer: 13%

Question: What about the Activity (HCT-116 [27]) of the same compound?
Answer: Active
